Assay results of several laboratories.
Each line is one published result; the experiments were not run side by side.
RET V804M: Proto-oncogene tyrosine-protein kinase receptor Ret (RET, Homo sapiens, UniProt P07949, V804M)
RET: Proto-oncogene tyrosine-protein kinase receptor Ret (RET, Homo sapiens, UniProt P07949)
RET V804L: Proto-oncogene tyrosine-protein kinase receptor Ret (RET, Homo sapiens, UniProt P07949, V804L)
RET M918T: Proto-oncogene tyrosine-protein kinase receptor Ret (RET, Homo sapiens, UniProt P07949, M918T)

Structure (SMILES) | target | read-out | mode | technique | concentration | quantity | result
O=C(NCc1ncc(C(F)(F)F)cc1Cl)c1ccc2c(c1)C1(CCS(=O)(=O)CC1)[C@@H](C1CC1)N2S(=O)(=O)c1ccc(F)cc1 | RET V804M | cell-free assay |  | competition with immobilised ligand | 1 µM | remaining binding | 100%
CC(=O)c1cccc(NC(=O)Cc2csc(NC(=O)Nc3cccc(Cl)c3)n2)c1 | RET | enzyme activity | inhibitor | radiometric | 10 µM | remaining activity | 92.6%
Cc1cc(NC(=O)c2cccc3cc(-c4cccc5[nH]nc(N)c45)ccc23)ccc1F | RET V804M | enzyme activity | inhibitor |  | 0.1 µM | activity vs control | 117%
CC/C(=N\NC(=O)NCc1cccc(O)c1)c1ccc(O)c(C)c1O | Proto-oncogene tyrosine-protein kinase receptor Ret (RET, Homo sapiens, UniProt P07949, G691S) | enzyme activity | inhibitor |  | 0.1 µM | inhibition | 5.6%
N[C@H]1CCN(c2nccc(-c3cnn4ncccc34)n2)C1 | RET | binding |  |  | 1 µM | remaining binding | 51%
CC(=O)OCc1cnc(C)c2oc(=Nc3ccc(F)cc3)c(C(=O)Nc3ccc4c(c3)OCO4)cc12 | RET | enzyme activity | inhibitor | radiometric | 0.1 µM | remaining activity | 121%
CC(=O)Nc1c(C(C)=O)c(=O)n(C)c2nc(-c3ccc(Cl)cc3Cl)c(-c3ccc(Cl)cc3)cc12 | RET V804L | cell-free assay |  | competition with immobilised ligand | 1 µM | remaining binding | 100%
CO[C@]1(C(=O)N[C@@H](C)c2ccc(-n3cc(F)cn3)nc2)CC[C@H](c2nc(C)cc(Nc3cc(C)[nH]n3)n2)CC1 | Proto-oncogene tyrosine-protein kinase receptor Ret (RET, Homo sapiens, UniProt P07949, L760A) | thermal stability |  | DSF | 10 µM | ΔTm | 11.9 °C
COc1cc(NC(=O)Nc2cc(OC)c3nc(NC(=O)c4ccccc4)sc3c2)cc(OC)c1 | RET | enzyme activity | inhibitor | radiometric | 0.1 µM | remaining activity | 112%
COc1ccc(CN2C3CC2CN(c2ccc(-c4cc(OCC(C)(C)O)cn5ncc(C#N)c45)cn2)C3)cn1 | Proto-oncogene tyrosine-protein kinase receptor Ret (RET, Homo sapiens, UniProt P07949, K758M) | thermal stability |  | DSF | 10 µM | ΔTm | 11.9 °C
Cc1cccc(NC(=O)CNC(=O)c2ccccc2NS(=O)(=O)c2ccc3[nH]c(=O)[nH]c3c2)c1C | RET | enzyme activity | inhibitor | radiometric | 0.1 µM | remaining activity | 114%
CN(C)c1ncc(F)c(-c2cnn3ncccc23)n1 | RET M918T | binding |  |  | 1 µM | remaining binding | 96%
CC(C)(O)c1cncc(-c2nc3ccc(F)cc3n2C2CC2)c1 | RET | cell-free assay |  | competition with immobilised ligand | 1 µM | remaining binding | 100%
Cc1cnn2ncc(-c3ccnc(N(C)C)n3)c2c1 | RET | binding |  |  | 1 µM | remaining binding | 69%
CCCCN(CCCC)C(=O)CN1C[C@H](c2cc(OC)c3c(c2)OCO3)[C@@H](C(=O)O)[C@@H]1CC(C)(C)CCC | RET V804M | cell-free assay |  | competition with immobilised ligand | 1 µM | remaining binding | 100%
COc1ccc(-c2cn3cc(C(=O)N4CC(O)C4)nc3c(=O)n2C)c(F)c1 | RET | enzyme activity | inhibitor | radiometric | 0.1 µM | remaining activity | 117%
c1cnn2ncc(-c3ccnc(N4CCC45COC5)n3)c2c1 | RET V804L | binding |  |  | 1 µM | remaining binding | 91%
O=C(N1CCS(=O)(=O)CC1)N1C[C@H](c2ccc(OC(F)(F)F)cc2)C[C@H](c2nc(C3CC3)no2)C1 | RET V804L | cell-free assay |  | competition with immobilised ligand | 1 µM | remaining binding | 99%
Nc1ncnc2occ(-c3ccc(NC(=O)Nc4cc(C(F)(F)F)ccc4F)cc3)c12 | RET V804M | cell-free assay |  |  | 20 µM | remaining signal | 0%
COc1ccc(NC(=O)Nc2cc(C)c3nc(NC(=O)c4ccccc4)sc3c2)c(OC)c1 | RET | enzyme activity | inhibitor | radiometric | 0.1 µM | remaining activity | 133%
CS(=O)(=O)N1CCCC(NC(=O)[C@H](CCC2CCCCC2)NC(=O)c2ccc(CNC(=O)c3cnc4ccccn34)cc2)C1 (stereo partly drawn) | RET M918T | cell-free assay |  | competition with immobilised ligand | 0.1 µM | remaining binding | 93%
CCCOc1ccc(OC)c(F)c1C(=O)c1ccc(C(=O)N[C@@H]2CNC[C@H]2NC(=O)c2ccc3[nH]ncc3c2)cc1 | RET | enzyme activity | inhibitor |  | 10 µM | remaining activity | 1%
CCC(=N\O)/C(C)=C/c1ccc(F)cc1 | RET M918T | cell-free assay |  | competition with immobilised ligand | 1 µM | remaining binding | 100%
Cc1ccc2c(=O)c(C(=O)Nc3ccc(C)c(C)c3)cn(CC(=O)NC3CCCC3)c2n1 | RET | enzyme activity | inhibitor | radiometric | 0.1 µM | remaining activity | 114%
